Laboratory results reported in ChEMBL document CHEMBL1131326, “Design, synthesis, and antiviral evaluations of 1-(substituted benzyl)-2-substituted-5,6-dichlorobenzimidazoles as nonnucleoside analogues of 2,5,6-trichloro-1-(beta-D-ribofuranosyl)benzimidazole” (J Med Chem, 1998).

Tests used:
Human alphaherpesvirus 1 = assay: Antiviral activity against herpes simplex virus type-1 (HSV-1); format: functional, organism-based
Method in brief: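 BSC-1 cells (10 000/well, MEM(E) + 10% calf serum) incubated overnight, then given drug in quadruplicate plus HSV-1 KOS at 100 pfu/well; 3 days at 37 °C. ELISA with HRP-conjugated rabbit anti-HSV-1 antibody, TMB substrate, stopped with H₂SO₄, absorbance at 450 and 570 nm; IC50 by regression of % absorbance reduction vs log concentration.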

HFF = assay: Visual cytotoxicity scored on HFF cells at a time of HCMV plaque enumeration; format: functional, cell-based; details: Homo sapiens
Method in brief: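 Cytotoxicity in stationary HFF cells scored by microscopic inspection of cells not affected by virus, at time of HCMV plaque enumeration, in the plaque-assay plates.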

Human betaherpesvirus 5 [1] = assay: Compound was tested for antiviral activity against human cytomegalovirus (HCMV) by plaque reduction assay; format: functional, organism-based
Method in brief: (§1)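 HFF monolayers infected with about 100 pfu/cm² of HCMV Towne (isolate Po); after adsorption, compound in growth medium added to duplicate wells at four to eight concentrations.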

KB = assay: Inhibition of KB cell growth determined by quadruplicate assays; format: functional, cell-based; details: Homo sapiens
Method in brief: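 KB cells seeded at 3000-5000/well, overnight at 37 °C, then compound in quadruplicate at six to eight concentrations for 48 h (about two doublings) in CO₂. Cells fixed in 95% ethanol, stained with 0.1% crystal violet, dye eluted with acidified ethanol and read at 570 nm; IC50 by regression vs log concentration.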

CEM-SS [2] = assay: Cytotoxicity against CEM-SS cells in terms of incorporation of [3H]dThd; format: functional, cell-based; details: Homo sapiens
Method in brief: (§2)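 DNA synthesis in CEM-SS cells measured as uptake of [³H]dThd into total acid-precipitable material; results averaged from duplicate experiments.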

[3] = test system: Human immunodeficiency virus 1; assay: Activity against HIV-1 by syncytial plaque assay performed in duplicate using CEM-SS cells; format: functional, organism-based; details: Human immunodeficiency virus 1, CEM-SS
Method in brief: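 Syncytial plaque assay: poly-L-lysine-adherent CEM-SS cells infected with HIV-1 strain IIIB with or without compound at selected concentrations; syncytial plaques counted at 30-fold magnification 7 days postinfection; duplicate. IC50 from linear regression of percent inhibition against log concentration.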

Human betaherpesvirus 5 [4] = assay: Antiviral activity against human cytomegalovirus (HCMV) by plaque reduction assay; format: functional, organism-based; method in brief: as §1
[5] = Compound was tested for antiviral activity against HIV resistant to TIBO A-17; format: functional, Human immunodeficiency virus 1
Method in brief: (§3)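 Syncytial plaque assay in duplicate sets on CEM-SS cells made adherent with poly-L-lysine. Virus was the A17 HIV-1 variant, resistant to nonnucleoside RT inhibitors including TIBO, or HIV-2, both from the AIDS Research and Reference Program. Infection was in the presence or absence of compound; syncytial plaques were counted at 30-fold magnification 7 days postinfection. IC50 came from linear regression of percent inhibition against log concentration.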

[6] = (§4) Compound was tested for antiviral activity against matched pairs of HIV-1 resistant to AZT; format: functional, Human immunodeficiency virus 1
Method in brief: (§5)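 Matched clinical pairs of AZT-sensitive and AZT-resistant HIV-1 (C-691/G762 or H-112/G910, depending on compound series) were tested by syncytial plaque assay in duplicate sets on poly-L-lysine-adherent CEM-SS cells. Syncytial plaques were counted at 30-fold magnification 7 days postinfection. IC50 came from regression of percent inhibition versus log concentration, averaged over duplicate experiments.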

[7] = test system: Human immunodeficiency virus 2; assay: Compound was tested for antiviral activity against HIV-2; format: functional, organism-based
[8] = (§6) Compound was tested for antiviral activity against matched pairs of HIV-1 sensitive to AZT; format: functional, Human immunodeficiency virus 1
[9] = (§7) Compound was tested for antiviral activity against HIV-1 resistant to TIBO A-17; format: functional, Human immunodeficiency virus 1; method in brief: as §3
CEM-SS [10] = assay: Compound was tested for activity against HIV-1 by syncytial plaque assay performed in duplicate using CEM-SS cells; format: functional, cell-based; details: Homo sapiens
Method in brief: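 CEM-SS cells made adherent with poly-L-lysine, infected with HIV-1 strain IIIB with or without selected compound concentrations; duplicate sets. Syncytial plaques counted at 30-fold magnification 7 days post-infection. Percent inhibition regressed linearly against log concentration to give IC50; zidovudine positive control in all assays. Values averaged over duplicate or triplicate experiments.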

[11] = test system: Human immunodeficiency virus 1; assay: as §7; format: functional, organism-based; method in brief: as §3
[12] = test system: Human immunodeficiency virus 2; assay: Compound was tested for antiviral activity against HIV-2
[13] = test system: Human immunodeficiency virus 1; assay: as §4; format: functional, organism-based; method in brief: as §5
[14] = test system: Human immunodeficiency virus 1; assay: as §6; format: functional, organism-based; method in brief: as §5
[15] = test system: Human immunodeficiency virus 1; assay: Compound was tested for antiviral activity against HIV-1 resistant to AZT; format: functional, organism-based; method in brief: as §5
[16] = test system: Human immunodeficiency virus 1; assay: Compound was tested for antiviral activity against HIV-1 sensitive to AZT; format: functional, organism-based; method in brief: as §5
CEM-SS [17] = assay: Compounds were tested for cytotoxicity against CEM-SS cells in terms of incorporation of [3H]dThd; format: functional, cell-based; details: Homo sapiens; method in brief: as §2

Row | IC50 (Human alphaherpesvirus 1) | IC50 (KB) | IC50 [3] | IC50 (Human betaherpesvirus 5 [4]) | SMILES | IC50 (HFF) | IC50 (CEM-SS [2]) | other results
1 | > 100 µM | 60 µM |  |  | Clc1cc2nc(NC3CC3)n(Cc3ccccc3)c2cc1Cl | 33 µM |  | IC50 (Human betaherpesvirus 5 [1]): 18 µM
2 | > 100 µM | 65 µM | 21 µM | > 100 µM | Nc1nc2cc(Cl)c(Cl)cc2n1Cc1cccc([N+](=O)[O-])c1 | > 100 µM | 47 µM | 
3 | > 100 µM | > 100 µM | > 100 µM | > 100 µM | Clc1ccc(Cn2c(Cl)nc3cc(Cl)c(Cl)cc32)cc1Cl | > 100 µM | > 100 µM | 
4 | > 100 µM | 78 µM | 15 µM | > 10 µM | Clc1cc2nc(Br)n(Cc3ccccc3Cl)c2cc1Cl | > 10 µM | 74 µM | 
5 | > 100 µM | > 100 µM | 27 µM | > 100 µM | Clc1cc2nc(Br)n(Cc3ccccc3)c2cc1Cl | > 100 µM | > 100 µM | 
6 | > 100 µM | > 100 µM | > 100 µM | > 100 µM | FC(F)(F)c1cc(Cn2c(Cl)nc3cc(Cl)c(Cl)cc32)cc(C(F)(F)F)c1 | > 100 µM | > 100 µM | 
7 | 65 µM | 70 µM | 5.9 µM | > 100 µM | FC(F)(F)c1cc(Cn2c(Br)nc3cc(Cl)c(Cl)cc32)cc(C(F)(F)F)c1 | > 100 µM | > 100 µM | 

Second part, the compound before the results:

Row | SMILES | IC50 (Human alphaherpesvirus 1) | IC50 (KB) | IC50 [3] | IC50 (Human betaherpesvirus 5 [4]) | IC50 (HFF) | IC50 (CEM-SS [2]) | other results
8 | Cc1ccc(Cn2c(N)nc3cc(Cl)c(Cl)cc32)cc1 | 80 µM | 50 µM | 20 µM | 30 µM | 32 µM | 40 µM | 
9 | O=[N+]([O-])c1ccc(Cn2c(Br)nc3cc(Cl)c(Cl)cc32)cc1 |  | 40 µM | 14 µM | > 100 µM | > 100 µM | > 100 µM | IC50 [5]: 11 µM; IC50 [6]: 6.9 µM; IC50 [7]: 66 µM; IC50 [8]: 11 µM
10 | Clc1cc2nc(Cl)n(Cc3ccccc3Cl)c2cc1Cl | > 100 µM | 156 µM | 15 µM | 30 µM | > 100 µM | 70 µM | IC50 [9]: 13 µM; IC50 [7]: > 30 µM
11 | Nc1nc2cc(Cl)c(Cl)cc2n1Cc1ccc(Cl)cc1 | > 100 µM | 45 µM | 10 µM | > 100 µM | > 100 µM | 32 µM | 
12 | Clc1ccc(Cn2c(Cl)nc3cc(Cl)c(Cl)cc32)cc1 | > 100 µM | > 100 µM |  | > 100 µM | > 100 µM | > 100 µM | IC50 (CEM-SS [10]): 9.1 µM; IC50 [9]: 19 µM; IC50 [6]: 255 µM; IC50 [7]: > 30 µM; IC50 [8]: 30 µM
13 | Fc1ccc(Cn2c(Cl)nc3cc(Cl)c(Cl)cc32)cc1 | > 100 µM | > 100 µM | 37 µM | > 100 µM | > 100 µM | > 100 µM | IC50 [11]: 19 µM; IC50 [12]: > 30 µM
14 | Nc1nc2cc(Cl)c(Cl)cc2n1Cc1cccc(Cl)c1 | 70 µM | 65 µM | > 30 µM | > 100 µM | > 100 µM | 37 µM | 
15 | FC(F)(F)c1cccc(Cn2c(Cl)nc3cc(Cl)c(Cl)cc32)c1 | > 100 µM | > 100 µM | > 100 µM | > 100 µM | > 100 µM | > 100 µM | 
16 | O=[N+]([O-])c1cccc(Cn2c(Br)nc3cc(Cl)c(Cl)cc32)c1 |  | 150 µM | 5.3 µM | > 100 µM | > 100 µM | > 100 µM | IC50 [13]: 11 µM; IC50 [14]: 8.7 µM; IC50 [11]: 1 µM; IC50 [7]: 28 µM
17 | FC(F)(F)c1ccc(Cn2c(Br)nc3cc(Cl)c(Cl)cc32)cc1 | > 100 µM | > 100 µM | > 100 µM | > 100 µM | > 100 µM | > 100 µM | 
18 | CC(C)(C)c1ccc(Cn2c(Cl)nc3cc(Cl)c(Cl)cc32)cc1 | > 100 µM | > 100 µM | > 100 µM | > 100 µM | > 100 µM | > 100 µM | 
19 | O=[N+]([O-])c1ccc(Cn2c(Cl)nc3cc(Cl)c(Cl)cc32)cc1 | > 100 µM | 183 µM | 7.8 µM | > 100 µM | > 100 µM | 51 µM | 
20 | Cc1cccc(Cn2c(Cl)nc3cc(Cl)c(Cl)cc32)c1 | > 100 µM | > 100 µM | 14 µM | > 100 µM | > 100 µM | > 100 µM | IC50 [9]: 16 µM; IC50 [6]: 13 µM; IC50 [7]: > 30 µM; IC50 [8]: 37 µM
21 | Cc1cccc(Cn2c(Br)nc3cc(Cl)c(Cl)cc32)c1 |  |  | 3.5 µM | > 100 µM | > 100 µM | > 100 µM | IC50 [15]: 9 µM; IC50 [11]: 17 µM; IC50 [16]: 8.7 µM; IC50 [7]: 143 µM
22 | Cc1cn([C@H]2C[C@H](N=[N+]=[N-])[C@@H](CO)O2)c(=O)[nH]c1=O [ZIDOVUDINE] |  |  |  |  |  |  | IC50 (CEM-SS [10]): 0.0026 µM; IC50 (CEM-SS [17]): 1.9 µM
